Results from ChEMBL document CHEMBL1165965, “Synthesis and structure-activity relationships of 1,2,3,4-tetrahydropyrido[2,3-b]pyrazines as potent and selective inhibitors of the anaplastic lymphoma kinase” (Bioorg Med Chem, 2010).

Legend:
[1] = molecular target: Microtubule-associated serine/threonine-protein kinase 1 (Homo sapiens) (UniProt Q9Y2H9); experiment: Inhibition of MAST1 at 1 uM
[2] = system: Phosphatidylinositol 4,5-bisphosphate 3-kinase catalytic subunit alpha isoform (Homo sapiens), P42336 [E545K]; experiment: Inhibition of PIK3CA E545K mutant at 1 uM
[3] = molecular target: T1, Serine/threonine-protein kinase D2 (Homo sapiens) (UniProt Q9BZL6); experiment: Inhibition of PRKD2 at 1 uM
T1 sequence (whole entry): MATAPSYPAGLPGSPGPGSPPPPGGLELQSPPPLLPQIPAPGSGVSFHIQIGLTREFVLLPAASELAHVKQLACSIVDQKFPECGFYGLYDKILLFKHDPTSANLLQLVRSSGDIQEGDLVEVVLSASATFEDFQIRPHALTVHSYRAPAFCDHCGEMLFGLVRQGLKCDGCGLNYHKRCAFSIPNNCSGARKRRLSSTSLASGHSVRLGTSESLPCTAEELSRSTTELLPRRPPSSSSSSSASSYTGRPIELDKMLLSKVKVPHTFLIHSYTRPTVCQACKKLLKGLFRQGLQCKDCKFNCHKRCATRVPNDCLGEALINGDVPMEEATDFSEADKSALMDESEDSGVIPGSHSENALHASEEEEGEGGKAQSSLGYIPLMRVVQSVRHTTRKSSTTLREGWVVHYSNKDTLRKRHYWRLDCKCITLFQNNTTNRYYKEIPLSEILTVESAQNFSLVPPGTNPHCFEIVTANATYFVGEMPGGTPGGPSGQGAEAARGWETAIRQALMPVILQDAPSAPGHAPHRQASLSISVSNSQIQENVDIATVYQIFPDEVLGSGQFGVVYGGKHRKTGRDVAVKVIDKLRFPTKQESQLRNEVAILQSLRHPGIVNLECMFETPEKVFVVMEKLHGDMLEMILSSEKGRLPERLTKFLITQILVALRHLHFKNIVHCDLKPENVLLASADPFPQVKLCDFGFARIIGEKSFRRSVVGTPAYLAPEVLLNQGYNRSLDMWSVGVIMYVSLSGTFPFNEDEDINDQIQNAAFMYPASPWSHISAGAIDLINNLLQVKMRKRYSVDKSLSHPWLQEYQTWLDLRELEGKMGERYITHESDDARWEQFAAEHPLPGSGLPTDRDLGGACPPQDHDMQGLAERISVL

[4] = molecular target: 5'-AMP-activated protein kinase catalytic subunit alpha-2 (Homo sapiens) (UniProt P54646); experiment: Inhibition of AMPK-alpha2 at 1 uM
Method in brief: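 Ambit KINOMEscan screen at a single concentration across a 250–400 kinase panel, recorded as percent inhibition. Selectivity was expressed as S(90), the fraction of kinases inhibited >90%.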

[5] = molecular target: T2, Ephrin type-B receptor 4 (Homo sapiens) (UniProt P54760); experiment: Inhibition of EPHB4 at 1 uM
T2 sequence (whole entry): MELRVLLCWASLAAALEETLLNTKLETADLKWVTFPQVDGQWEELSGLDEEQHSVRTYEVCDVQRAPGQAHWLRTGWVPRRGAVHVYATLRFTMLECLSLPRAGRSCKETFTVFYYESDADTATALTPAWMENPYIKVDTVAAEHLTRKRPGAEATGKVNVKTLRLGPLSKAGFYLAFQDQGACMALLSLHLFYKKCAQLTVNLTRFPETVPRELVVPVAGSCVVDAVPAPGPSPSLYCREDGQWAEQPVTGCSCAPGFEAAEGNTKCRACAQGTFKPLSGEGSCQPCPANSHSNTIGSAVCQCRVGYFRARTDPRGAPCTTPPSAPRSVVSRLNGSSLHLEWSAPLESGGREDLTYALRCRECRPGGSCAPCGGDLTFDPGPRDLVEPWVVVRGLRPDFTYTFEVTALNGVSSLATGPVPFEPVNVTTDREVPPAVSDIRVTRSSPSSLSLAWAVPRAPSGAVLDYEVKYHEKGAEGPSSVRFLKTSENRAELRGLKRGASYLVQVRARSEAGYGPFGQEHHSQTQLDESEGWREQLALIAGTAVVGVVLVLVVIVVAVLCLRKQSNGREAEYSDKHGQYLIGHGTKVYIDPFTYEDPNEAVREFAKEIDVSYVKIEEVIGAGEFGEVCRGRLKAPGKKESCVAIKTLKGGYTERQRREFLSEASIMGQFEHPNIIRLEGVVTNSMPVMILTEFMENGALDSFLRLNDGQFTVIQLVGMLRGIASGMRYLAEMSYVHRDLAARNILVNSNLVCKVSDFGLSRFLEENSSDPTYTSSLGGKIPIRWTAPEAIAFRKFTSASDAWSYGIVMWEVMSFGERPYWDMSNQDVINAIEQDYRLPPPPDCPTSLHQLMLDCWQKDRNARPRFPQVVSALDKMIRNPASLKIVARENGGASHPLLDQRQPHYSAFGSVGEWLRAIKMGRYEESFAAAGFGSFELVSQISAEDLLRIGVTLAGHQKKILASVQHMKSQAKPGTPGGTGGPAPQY
Method in brief: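 Single-concentration screen using Ambit Bioscience KINOMEscan technology across a panel of 250–400 kinases. Per-kinase inhibition from this screen was summarized as S(90), the fraction of kinases inhibited by more than 90%.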

Measured: inhibition

Chain of Microtubule-associated serine/threonine-protein kinase 1 (Homo sapiens) (Q9Y2H9 whole entry, looked up, canonical isoform): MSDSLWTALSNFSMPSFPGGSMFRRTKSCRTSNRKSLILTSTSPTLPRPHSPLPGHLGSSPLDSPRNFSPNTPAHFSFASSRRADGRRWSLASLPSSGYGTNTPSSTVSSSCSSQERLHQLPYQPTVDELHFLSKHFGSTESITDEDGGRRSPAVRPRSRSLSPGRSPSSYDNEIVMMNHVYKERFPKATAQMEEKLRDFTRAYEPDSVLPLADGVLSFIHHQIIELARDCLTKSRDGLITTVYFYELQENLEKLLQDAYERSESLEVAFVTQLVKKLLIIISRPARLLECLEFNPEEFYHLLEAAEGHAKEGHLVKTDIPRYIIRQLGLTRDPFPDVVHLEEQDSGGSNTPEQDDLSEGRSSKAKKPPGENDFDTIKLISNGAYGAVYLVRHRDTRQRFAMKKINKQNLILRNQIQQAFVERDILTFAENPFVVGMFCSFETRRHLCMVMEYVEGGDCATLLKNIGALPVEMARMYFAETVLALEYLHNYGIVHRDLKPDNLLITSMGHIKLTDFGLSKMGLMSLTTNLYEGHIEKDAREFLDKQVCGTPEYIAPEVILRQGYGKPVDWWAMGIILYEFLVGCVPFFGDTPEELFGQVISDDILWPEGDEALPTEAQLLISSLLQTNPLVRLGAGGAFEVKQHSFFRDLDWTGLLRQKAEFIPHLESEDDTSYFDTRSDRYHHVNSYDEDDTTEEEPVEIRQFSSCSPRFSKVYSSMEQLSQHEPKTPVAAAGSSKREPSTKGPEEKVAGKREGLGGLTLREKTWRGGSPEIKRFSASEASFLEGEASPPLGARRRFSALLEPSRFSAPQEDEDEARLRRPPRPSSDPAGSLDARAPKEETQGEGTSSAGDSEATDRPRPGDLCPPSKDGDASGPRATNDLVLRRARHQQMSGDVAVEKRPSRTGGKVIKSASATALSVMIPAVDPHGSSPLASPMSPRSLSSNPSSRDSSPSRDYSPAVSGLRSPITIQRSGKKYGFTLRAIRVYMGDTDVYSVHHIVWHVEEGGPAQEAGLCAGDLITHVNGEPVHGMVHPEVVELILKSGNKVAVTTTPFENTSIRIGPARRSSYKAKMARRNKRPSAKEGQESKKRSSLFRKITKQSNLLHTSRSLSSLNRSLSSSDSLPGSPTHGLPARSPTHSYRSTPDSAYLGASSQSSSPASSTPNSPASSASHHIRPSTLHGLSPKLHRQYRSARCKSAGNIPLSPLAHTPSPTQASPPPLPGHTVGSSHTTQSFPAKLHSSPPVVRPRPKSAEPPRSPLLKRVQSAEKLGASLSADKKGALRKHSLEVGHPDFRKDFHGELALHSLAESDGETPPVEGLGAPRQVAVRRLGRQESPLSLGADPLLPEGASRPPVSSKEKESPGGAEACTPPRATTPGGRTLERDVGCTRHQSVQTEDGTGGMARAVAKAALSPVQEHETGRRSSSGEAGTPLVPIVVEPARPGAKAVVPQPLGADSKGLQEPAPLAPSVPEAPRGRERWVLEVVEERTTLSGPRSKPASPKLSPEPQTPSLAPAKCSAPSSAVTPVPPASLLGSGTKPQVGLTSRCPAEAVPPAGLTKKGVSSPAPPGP
Chain of Phosphatidylinositol 4,5-bisphosphate 3-kinase catalytic subunit alpha isoform (Homo sapiens), P42336 [E545K] (P42336 whole entry E545K, canonical isoform): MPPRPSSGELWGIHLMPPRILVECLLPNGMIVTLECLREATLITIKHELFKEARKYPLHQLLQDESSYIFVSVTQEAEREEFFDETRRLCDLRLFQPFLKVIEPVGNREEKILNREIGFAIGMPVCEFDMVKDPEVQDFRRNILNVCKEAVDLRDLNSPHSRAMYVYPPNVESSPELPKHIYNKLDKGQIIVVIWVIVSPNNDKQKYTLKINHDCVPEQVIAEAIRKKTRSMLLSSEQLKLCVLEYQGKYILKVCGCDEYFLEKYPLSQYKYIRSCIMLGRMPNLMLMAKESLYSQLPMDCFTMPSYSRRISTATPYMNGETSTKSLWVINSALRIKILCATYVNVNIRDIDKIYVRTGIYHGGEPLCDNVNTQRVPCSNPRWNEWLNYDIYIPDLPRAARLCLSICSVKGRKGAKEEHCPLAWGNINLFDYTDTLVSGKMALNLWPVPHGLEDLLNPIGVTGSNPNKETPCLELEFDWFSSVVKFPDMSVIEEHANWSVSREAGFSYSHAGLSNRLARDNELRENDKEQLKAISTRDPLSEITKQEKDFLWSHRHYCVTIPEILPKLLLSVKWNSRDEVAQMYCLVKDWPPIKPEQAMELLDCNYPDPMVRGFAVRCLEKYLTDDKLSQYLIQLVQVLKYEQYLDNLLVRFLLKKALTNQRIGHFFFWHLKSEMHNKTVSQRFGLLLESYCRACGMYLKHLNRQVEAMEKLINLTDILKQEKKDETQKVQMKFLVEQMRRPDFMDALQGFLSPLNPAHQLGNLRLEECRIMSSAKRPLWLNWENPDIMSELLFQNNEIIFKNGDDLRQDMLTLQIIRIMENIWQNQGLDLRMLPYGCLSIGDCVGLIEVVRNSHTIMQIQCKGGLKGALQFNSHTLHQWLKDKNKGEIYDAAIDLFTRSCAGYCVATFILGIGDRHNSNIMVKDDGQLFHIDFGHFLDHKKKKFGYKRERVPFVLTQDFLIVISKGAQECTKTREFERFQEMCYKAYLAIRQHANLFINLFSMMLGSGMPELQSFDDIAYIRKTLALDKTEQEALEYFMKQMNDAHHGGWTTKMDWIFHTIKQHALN
Chain of 5'-AMP-activated protein kinase catalytic subunit alpha-2 (Homo sapiens) (P54646 whole entry, looked up): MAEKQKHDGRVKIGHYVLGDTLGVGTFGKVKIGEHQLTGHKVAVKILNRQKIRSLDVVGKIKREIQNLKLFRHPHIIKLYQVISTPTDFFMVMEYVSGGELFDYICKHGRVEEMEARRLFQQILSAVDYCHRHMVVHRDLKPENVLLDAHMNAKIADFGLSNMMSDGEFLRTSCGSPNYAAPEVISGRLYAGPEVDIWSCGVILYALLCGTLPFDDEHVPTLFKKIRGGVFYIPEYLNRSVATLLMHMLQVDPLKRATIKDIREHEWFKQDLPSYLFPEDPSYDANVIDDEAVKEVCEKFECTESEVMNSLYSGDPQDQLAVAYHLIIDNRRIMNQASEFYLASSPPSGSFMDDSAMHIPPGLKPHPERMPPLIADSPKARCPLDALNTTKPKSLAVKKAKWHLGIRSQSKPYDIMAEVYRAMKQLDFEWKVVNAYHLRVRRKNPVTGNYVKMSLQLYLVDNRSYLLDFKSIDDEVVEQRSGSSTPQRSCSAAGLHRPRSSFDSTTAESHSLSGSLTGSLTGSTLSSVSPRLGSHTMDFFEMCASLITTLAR

CN1CCN(c2ccc(-c3cnc4c(c3)N(Cc3cc(Cl)ccc3Cl)CCN4)cn2)CC1
< 50%: all assays above

CN1CCN(c2ccc(-c3cnc4c(c3)N(Cc3cc(Cl)ccc3C(F)(F)F)CCN4)cn2)CC1
< 50%: all assays above

CN1CCN(c2ccc(-c3cnc4c(c3)N(Cc3c(F)ccc(F)c3Cl)CCN4)cn2)CC1
< 50%: all assays above

O=C(c1ccc(-c2cnc3c(c2)N(Cc2cc(Cl)ccc2C(F)(F)F)CCN3)cc1)N1CCC(N2CCCC2)CC1
< 50%: [3] | [4] | [5]

COC1CCN(C(=O)c2ccc(-c3cnc4c(c3)N(Cc3cc(Cl)ccc3C(F)(F)F)CCN4)cc2)CC1
< 50%: [3] | [4] | [5]

FC(F)(F)c1ccc(Cl)cc1CN1CCNc2ncc(-c3ccnc(N4CCNCC4)c3)cc21
< 50%: all assays above

CN1CCN(c2ccc(-c3cnc4c(c3)N(Cc3cc(F)ccc3F)CCN4)cn2)CC1
< 50%: all assays above

O=C(c1ccc(-c2cnc3c(c2)N(Cc2cc(Cl)ccc2C(F)(F)F)CCN3)cc1)N1CCCCC1
< 50%: [3] | [4] | [5]

CC(=O)N1CCN(c2cc(-c3cnc4c(c3)N(Cc3cc(Cl)ccc3C(F)(F)F)CCN4)ccn2)CC1
< 50%: all assays above

O=C(O)c1ccc(-c2cnc3c(c2)N(Cc2cc(Cl)ccc2C(F)(F)F)CCN3)cc1
< 50%: [3] | [4] | [5]
